Source: ChEMBL document CHEMBL3865799, “Synthesis of a series of novel dihydroartemisinin monomers and dimers containing chalcone as a linker and their anticancer activity” (Eur J Med Chem, 2016)

How the values were obtained:
[1] = Cytotoxicity against human PC3 cells assessed as cell growth inhibition at 50 uM after 48 hrs by MTT assay; assay type: functional; conditions: PC-3, 48 h, read-out: GI
Summary of the method: (§1)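 Adherent lines at 70–75% confluence, grown at 37 °C in 5% CO2 with 10% FCS. Exposed 48 h to compound in DMSO (vehicle <0.2% v/v). MTT dye added 3 h before termination; formazan dissolved in DMSO, OD 570 nm with 620 nm reference. Growth inhibition expressed as % of untreated; IC50 taken from the dose series.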

[2] = Lipophilicity, log P of the compound; assay type: physicochemical; conditions: octanol/water
[3] = Cytotoxicity against human LS180 cells assessed as cell growth inhibition at 50 uM after 48 hrs by MTT assay; assay type: functional; conditions: LS180, 48 h, read-out: GI; summary of the method: as §1
[4] = Cytotoxicity against human HL60 cells assessed as cell growth inhibition at 30 uM after 48 hrs by MTT assay; assay type: functional; conditions: HL-60, 48 h, read-out: GI
Summary of the method: (§2)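 HL-60 suspension cells, 1.5 × 10^4 per well, grown at 37 °C in 5% CO2 with 10% FCS. Treated 48 h with compound in DMSO (vehicle <0.2% v/v). MTT added 3 h before the end. Formazan dissolved in DMSO and read at 570 nm (reference 620 nm). % growth inhibition computed against untreated cells; IC50 taken from the concentration series.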

[5] = Aqueous solubility of the compound at pH 7; assay type: physicochemical
[6] = Cytotoxicity against human MIAPaCa2 cells assessed as cell growth inhibition at 30 uM after 48 hrs by MTT assay; assay type: functional; conditions: MIA PaCa-2, 48 h, read-out: GI; summary of the method: as §1
[7] = Cytotoxicity against human HepG2 cells assessed as cell growth inhibition at 50 uM after 48 hrs by MTT assay; assay type: functional; conditions: HepG2, 48 h, read-out: GI; summary of the method: as §1
[8] = Cytotoxicity against human HL60 cells assessed as cell growth inhibition at 50 uM after 48 hrs by MTT assay; assay type: functional; conditions: HL-60, 48 h, read-out: GI; summary of the method: as §2
[9] = Cytotoxicity against human PC3 cells assessed as cell growth inhibition at 30 uM after 48 hrs by MTT assay; assay type: functional; conditions: PC-3, 48 h, read-out: GI; summary of the method: as §1
[10] = Cytotoxicity against human LS180 cells assessed as cell growth inhibition at 30 uM after 48 hrs by MTT assay; assay type: functional; conditions: LS180, 48 h, read-out: GI; summary of the method: as §1
[11] = Cytotoxicity against human HepG2 cells assessed as cell growth inhibition at 30 uM after 48 hrs by MTT assay; assay type: functional; conditions: HepG2, 48 h, read-out: GI; summary of the method: as §1
[12] = Cytotoxicity against human MIAPaCa2 cells assessed as cell growth inhibition at 50 uM after 48 hrs by MTT assay; assay type: functional; conditions: MIA PaCa-2, 48 h, read-out: GI; summary of the method: as §1

Molecule COc1ccc(/C=C/C(=O)c2ccc(OCCO[C@H]3O[C@@H]4O[C@@]5(C)CC[C@H]6[C@H](C)CC[C@@H]([C@H]3C)[C@@]46OO5)cc2)c(OC)c1OC has an inhibition of growth at 50 µM [1] of 54.2%, a logP [2] of 5.34 to 7.45 and an inhibition of growth at 50 µM [3] of 58.5%. For the same molecule, the inhibition of growth at 30 µM [4] was 78.7%, the solubility [5] was < 10 µg/mL and the inhibition of growth at 30 µM [6] was 36.2%. For the same molecule, the inhibition of growth at 50 µM [7] was 30.1%, the inhibition of growth at 50 µM [8] was 82.9% and the inhibition of growth at 30 µM [9] was 53.3%. The inhibition of growth at 30 µM [10] was 50.8%, the inhibition of growth at 30 µM [11] was 28.1% and the inhibition of growth at 50 µM [12] was 43.1%.

Molecule C[C@H]1[C@@H](OCCOc2ccc(-c3cc(=O)c4ccc(OCCO[C@H]5O[C@H]6O[C@@]7(C)CC[C@H]8[C@H](C)CC[C@@H]([C@H]5C)[C@@]68OO7)cc4o3)cc2)O[C@H]2O[C@@]3(C)CC[C@H]4[C@H](C)CC[C@@H]1[C@@]24OO3 has an inhibition of growth at 50 µM [1] of 41.3%, a logP [2] of 5.34 to 7.45 and an inhibition of growth at 50 µM [3] of 39.7%. For the same molecule, the inhibition of growth at 30 µM [4] was 71.8%, the solubility [5] was < 10 µg/mL and the inhibition of growth at 30 µM [6] was 32.7%. It also gave an inhibition of growth at 50 µM [7] of 37.7%, an inhibition of growth at 50 µM [8] of 73.8% and an inhibition of growth at 30 µM [9] of 40.6%. It also gave an inhibition of growth at 30 µM [10] of 30.5%, an inhibition of growth at 30 µM [11] of 30.1 to 87.4% and an inhibition of growth at 50 µM [12] of 41.8%.

Molecule C[C@H]1[C@@H](OCCOc2ccc(/C=C/C(=O)c3ccc(Cl)s3)cc2)O[C@@H]2O[C@@]3(C)CC[C@H]4[C@H](C)CC[C@@H]1[C@@]24OO3 has an inhibition of growth at 50 µM [1] of 39.9%, a logP [2] of 5.34 to 7.45 and an inhibition of growth at 50 µM [3] of 41.6%. For the same molecule, the inhibition of growth at 30 µM [4] was 91.9%, the solubility [5] was < 10 µg/mL and the inhibition of growth at 30 µM [6] was 53.2%. It also gave an inhibition of growth at 50 µM [7] of 25.2%, an inhibition of growth at 50 µM [8] of 92.1% and an inhibition of growth at 30 µM [9] of 37.4%. For the same molecule, the inhibition of growth at 30 µM [10] was 39.5%, the inhibition of growth at 30 µM [11] was 21.1% and the inhibition of growth at 50 µM [12] was 59.7%.

With C[C@H]1[C@@H](OCCOc2ccc(C(=O)/C=C/c3c[nH]c4ccccc34)cc2)O[C@@H]2O[C@@]3(C)CC[C@H]4[C@H](C)CC[C@@H]1[C@@]24OO3 the inhibition of growth at 50 µM [1] was 39.6%, the logP [2] was 5.34 to 7.45 and the inhibition of growth at 50 µM [3] was 44.1%. The inhibition of growth at 30 µM [4] was 89.1%, the solubility [5] was < 10 µg/mL and the inhibition of growth at 30 µM [6] was 49.1%. The inhibition of growth at 50 µM [7] was 25.9%, the inhibition of growth at 50 µM [8] was 91.8% and the inhibition of growth at 30 µM [9] was 38.6%. For the same molecule, the inhibition of growth at 30 µM [10] was 41.9%, the inhibition of growth at 30 µM [11] was 21.2% and the inhibition of growth at 50 µM [12] was 49.4%.

Work on C[C@H]1[C@@H](OCCOc2ccc(/C=C/C(=O)c3cc4ccccc4o3)cc2)O[C@@H]2O[C@@]3(C)CC[C@H]4[C@H](C)CC[C@@H]1[C@@]24OO3 yielded an inhibition of growth at 50 µM [1] of 48.5%, a logP [2] of 5.34 to 7.45 and an inhibition of growth at 50 µM [3] of 43.6%. The inhibition of growth at 30 µM [4] was 84.6%, the solubility [5] was < 10 µg/mL and the inhibition of growth at 30 µM [6] was 52.4%. For the same molecule, the inhibition of growth at 50 µM [7] was 32%, the inhibition of growth at 50 µM [8] was 88.7% and the inhibition of growth at 30 µM [9] was 42.5%. For the same molecule, the inhibition of growth at 30 µM [10] was 37.6%, the inhibition of growth at 30 µM [11] was 29.9% and the inhibition of growth at 50 µM [12] was 62.3%.

Molecule CCOc1cc(/C=C/C(=O)c2ccc(OCCO[C@H]3O[C@@H]4O[C@@]5(C)CC[C@H]6[C@H](C)CC[C@@H]([C@H]3C)[C@@]46OO5)cc2)ccc1O has an inhibition of growth at 50 µM [1] of 58.9%, a logP [2] of 5.34 to 7.45 and an inhibition of growth at 50 µM [3] of 36.3%. The inhibition of growth at 30 µM [4] was 80.8%, the solubility [5] was < 10 µg/mL and the inhibition of growth at 30 µM [6] was 49.4%. For the same molecule, the inhibition of growth at 50 µM [7] was 28.2%, the inhibition of growth at 50 µM [8] was 84.1% and the inhibition of growth at 30 µM [9] was 55.1%. The inhibition of growth at 30 µM [10] was 27.4%, the inhibition of growth at 30 µM [11] was 25.5% and the inhibition of growth at 50 µM [12] was 49.8%.

In the case of C[C@@H]1CC[C@H]2[C@@H](C)C(=O)O[C@@H]3O[C@@]4(C)CC[C@@H]1[C@]32OO4 [ARTEMISININ], the inhibition of growth at 50 µM [1] is reported as 17.6%, the inhibition of growth at 50 µM [3] is reported as 18.5% and the inhibition of growth at 30 µM [4] is reported as 14.4%. The inhibition of growth at 30 µM [6] was 13%, the inhibition of growth at 50 µM [7] was 14.4% and the inhibition of growth at 50 µM [8] was 19.8%. For the same molecule, the inhibition of growth at 30 µM [9] was 16%, the inhibition of growth at 30 µM [10] was 13.4% and the inhibition of growth at 30 µM [11] was 10.5%. The inhibition of growth at 50 µM [12] was 18%.
